# From ChEMBL document CHEMBL4406821, “Novel dual inhibitors targeting CDK4 and VEGFR2 synergistically suppressed cancer progression and angiogenesis” (Eur J Med Chem, 2019)
# The source made the active and inactive calls. The rule behind the calls is not given here.
# Legend:
# [1] = Volume of distribution in Sprague-Dawley rat at 10 mg/kg, po by HPLC-MS analysis; type: ADME, organism-based; details: in vivo
# [2] = target: Mitogen-activated protein kinase 11 (Homo sapiens) (UniProt Q15759); experiment: Inhibition of recombinant human full length SAPK2b at 1 uM using myelin basic protein as substrate incubated for 40 mins in presence of [gamma-33P]-ATP by scintillation counting method relative to control
# Method in brief: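 Single-point inhibition at 1 uM measured in a commercial kinase profiling panel (KinaseProfiler); each value is the mean of two independent experiments.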
# [3] = target: Serine/threonine-protein kinase Chk1 (Homo sapiens) (UniProt O14757); experiment: Inhibition of recombinant full length human CHK1 at 1 uM using KKKVSRSGLYRSP as substrate incubated for 40 mins in presence of [gamma-33P]-ATP by scintillation counting method relative to control
# Method in brief: (§1)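 Kinase panel profiling at 1 μM performed by Eurofins KinaseProfiler; percent inhibition reported as mean of two independent experiments.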
# [4] = test system: PI3-kinase p110-alpha/p85-alpha (Homo sapiens), P27986+P42336 [E542K]; experiment: Inhibition of recombinant human full length PI3K p110alpha/p85alpha E542K mutant at 1 uM using phosphatidylinositol 4,5-bisphosphate as substrate incubated for 40 mins in presence of [gamma-33P]-ATP by scintillation counting method relative to control; type: protein-complex assay
# [5] = test system: Proto-oncogene tyrosine-protein kinase receptor Ret (Homo sapiens), P07949 [V804M]; experiment: Inhibition of recombinant human RET V804M mutant (658 to end residues) at 1 uM using KKKVSRSGLYRSPSMPENLNRPR as substrate incubated for 40 mins in presence of [gamma-33P]-ATP by scintillation counting method relative to control
# [6] = target: CDK4/Cyclin D3 (Homo sapiens) (UniProt P11802+P30281); experiment: Inhibition of recombinant human full length CDK4/cyclinD3 at 1 uM using Rb fragment as substrate incubated for 40 mins in presence of [gamma-33P]-ATP by scintillation counting method relative to control; type: protein-complex assay
# [7] = Toxicity in BALB/c mouse assessed as toxic effects in spleen at 40 mg/kg, po administered for 48 hrs by hematoxylin and eosin staining method; details: in vivo
# [8] = Cmax in Sprague-Dawley rat at 10 mg/kg, po by HPLC-MS analysis; type: ADME, organism-based; parameters: dose 10 mg/kg, route oral; details: in vivo
# Method in brief: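 Rats fitted with jugular vein catheters for serial blood sampling. Compound dissolved in saline with 5% (v/v) DMSO and given as a single 10 mg/kg dose iv or po after an overnight fast, n = 5 per group. Plasma isolated at once and measured by HPLC with tandem MS detection. Parameters derived by noncompartmental fitting.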
# CDK2/Cyclin A2 = CDK2/Cyclin A2 (Homo sapiens, UniProt P24941); experiment: Inhibition of recombinant human full length CDK2/CyclinA using as histone H1 substrate incubated for 40 mins in presence of [gamma-33P]-ATP by scintillation counting method; type: protein-complex assay
# [9] = target: Dual specificity protein kinase TTK (Homo sapiens) (UniProt P33981); experiment: Inhibition of recombinant human full length TTK at 1 uM using MBP as substrate incubated for 40 mins in presence of [gamma-33P]-ATP by scintillation counting method relative to control
# [10] = Toxicity in NOD/SCID BALB/c mouse xenografted with human SiHa cells assessed as effect on blood parameter by measuring PCT at 40 mg/kg, po administered once two days for 4 times by hematology analyzer; type: organism-based; details: in vivo
# [11] = target: Aurora kinase C (Homo sapiens) (UniProt Q9UQB9); experiment: Inhibition of recombinant human Aurora-C (35 to end residues) at 1 uM using AKRRRLSSLRA as substrate incubated for 40 mins in presence of [gamma-33P]-ATP by scintillation counting method relative to control; method in brief: as §1
# [12] = Toxicity in NOD/SCID BALB/c mouse xenografted with human SiHa cells assessed as reduction in body weight at 20 to 40 mg/kg, po administered for 21 days; type: organism-based; details: in vivo, 504 h
# [13] = target: Protein kinase C delta type (Homo sapiens) (UniProt Q05655); experiment: Inhibition of recombinant human PKCdelta (2 to end residues) at 1 uM using ERMRPRKRQGSVRRRV as substrate incubated for 40 mins in presence of [gamma-33P]-ATP by scintillation counting method relative to control
# [14] = target: Insulin-like growth factor 1 receptor (Homo sapiens) (UniProt P08069); experiment: Inhibition of recombinant activated human IGF1R (959 to end residues) at 1 uM using KKKSPGEYVNIEFG as substrate incubated for 40 mins in presence of [gamma-33P]-ATP by scintillation counting method relative to control; method in brief: as §1
# [15] = target: T1, Vascular endothelial growth factor receptor 2 (Homo sapiens, UniProt P35968); experiment: Inhibition of recombinant human KDR (790 to end residues) at 1 uM using myelin basic protein as substrate incubated for 40 mins in presence of [gamma-33P]-ATP by scintillation counting method relative to control
# [16] = target: Serine/threonine-protein kinase SIK1 (Homo sapiens) (UniProt P57059); experiment: Inhibition of recombinant human SIK (1 to 281 residues) at 1 uM using AMARAASAAALARRR as substrate incubated for 40 mins in presence of [gamma-33P]-ATP by scintillation counting method relative to control
# [17] = test system: Serine/threonine-protein kinase Chk2 (Homo sapiens), O96017 [R145W]; experiment: Inhibition of recombinant human CHK2 R145W mutant (5 to end residues) at 1 uM using KKKVSRSGLYRSP as substrate incubated for 40 mins in presence of [gamma-33P]-ATP by scintillation counting method relative to control; method in brief: as §1
# [18] = target: Mast/stem cell growth factor receptor Kit (Homo sapiens) (UniProt P10721); experiment: Inhibition of recombinant human cKIT (544 to end residues) at 1 uM using poly(Glu, Tyr) 4:1 as substrate incubated for 40 mins in presence of [gamma-33P]-ATP by scintillation counting method relative to control
# Method in brief: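 Tested at a single 1 uM in an outsourced commercial kinase-profiling panel, read as percent inhibition. Each value is the mean of two independent experiments.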
# [19] = Toxicity in BALB/c mouse assessed as effect on blood parameter by measuring lymphocytes content at 40 mg/kg, po administered once two days for 4 times by hematology analyzer; details: in vivo
# HeLa = experiment: Antiproliferative activity against human HeLa cells assessed as reduction in cell viability at 40 to 80 nM incubated for 48 hrs by EdU staining based laser scanning confocal microscopy; type: functional
# Method in brief: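 Cells, 5×10^4, were seeded in 24-well plates and treated for 48 h. They were then labeled using an EdU Apollo 488 imaging kit with Hoechst 33342 nuclear stain and imaged by laser scanning confocal microscopy. Percent EdU-positive cells = EdU-positive/Hoechst-stained × 100%.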
# [20] = target: T1, Vascular endothelial growth factor receptor 2; details: HUVEC, 40 nM
# SiHa = experiment: Inhibition of colony formation in human SiHa cells at 80 nM incubated for 5 days by crystal violet staining based light microscopy; type: functional, cell-based
# Method in brief: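 4 × 10^3 cells per well were cultured with graded concentrations for 5 days. Cells were then fixed with 20% methanol, stained with 0.5% crystal violet and photographed by light microscopy.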
# T1 sequence (P35968 whole entry, the tested form may be a part): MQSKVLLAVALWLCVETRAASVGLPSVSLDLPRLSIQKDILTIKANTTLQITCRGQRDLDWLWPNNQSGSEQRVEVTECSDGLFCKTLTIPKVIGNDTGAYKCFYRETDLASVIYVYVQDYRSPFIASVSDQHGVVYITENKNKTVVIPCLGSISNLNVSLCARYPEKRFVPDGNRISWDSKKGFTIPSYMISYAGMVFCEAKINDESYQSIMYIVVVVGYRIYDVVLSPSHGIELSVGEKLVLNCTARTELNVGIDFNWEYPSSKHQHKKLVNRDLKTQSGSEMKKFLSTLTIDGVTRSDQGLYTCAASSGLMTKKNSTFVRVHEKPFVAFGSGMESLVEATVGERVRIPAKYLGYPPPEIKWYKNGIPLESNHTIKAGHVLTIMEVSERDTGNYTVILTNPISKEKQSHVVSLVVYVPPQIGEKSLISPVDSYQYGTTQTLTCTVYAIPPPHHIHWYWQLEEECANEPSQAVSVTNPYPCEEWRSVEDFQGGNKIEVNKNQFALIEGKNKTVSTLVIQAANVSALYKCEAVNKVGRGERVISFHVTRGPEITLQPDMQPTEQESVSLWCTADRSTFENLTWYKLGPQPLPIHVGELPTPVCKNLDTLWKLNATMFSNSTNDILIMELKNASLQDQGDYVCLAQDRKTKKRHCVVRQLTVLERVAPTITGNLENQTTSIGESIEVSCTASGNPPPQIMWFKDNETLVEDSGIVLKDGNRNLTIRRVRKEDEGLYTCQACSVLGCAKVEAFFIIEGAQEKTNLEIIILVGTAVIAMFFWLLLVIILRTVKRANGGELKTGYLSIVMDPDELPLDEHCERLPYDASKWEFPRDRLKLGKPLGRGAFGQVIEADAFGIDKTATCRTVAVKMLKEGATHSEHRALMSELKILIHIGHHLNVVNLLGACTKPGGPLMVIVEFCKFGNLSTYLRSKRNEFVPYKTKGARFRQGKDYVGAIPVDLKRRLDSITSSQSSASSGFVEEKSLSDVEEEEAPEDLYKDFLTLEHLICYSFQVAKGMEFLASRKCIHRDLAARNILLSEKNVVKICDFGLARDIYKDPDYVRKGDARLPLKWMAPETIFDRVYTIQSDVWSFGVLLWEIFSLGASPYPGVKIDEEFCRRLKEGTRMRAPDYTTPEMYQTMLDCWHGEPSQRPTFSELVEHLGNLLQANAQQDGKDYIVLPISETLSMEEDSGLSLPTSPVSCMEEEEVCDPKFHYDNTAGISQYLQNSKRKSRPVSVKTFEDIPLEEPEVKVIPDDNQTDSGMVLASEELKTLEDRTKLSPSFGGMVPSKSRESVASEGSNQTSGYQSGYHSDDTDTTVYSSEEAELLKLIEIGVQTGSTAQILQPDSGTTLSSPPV
# Sequence of Serine/threonine-protein kinase Chk1 (Homo sapiens) (O14757 whole entry): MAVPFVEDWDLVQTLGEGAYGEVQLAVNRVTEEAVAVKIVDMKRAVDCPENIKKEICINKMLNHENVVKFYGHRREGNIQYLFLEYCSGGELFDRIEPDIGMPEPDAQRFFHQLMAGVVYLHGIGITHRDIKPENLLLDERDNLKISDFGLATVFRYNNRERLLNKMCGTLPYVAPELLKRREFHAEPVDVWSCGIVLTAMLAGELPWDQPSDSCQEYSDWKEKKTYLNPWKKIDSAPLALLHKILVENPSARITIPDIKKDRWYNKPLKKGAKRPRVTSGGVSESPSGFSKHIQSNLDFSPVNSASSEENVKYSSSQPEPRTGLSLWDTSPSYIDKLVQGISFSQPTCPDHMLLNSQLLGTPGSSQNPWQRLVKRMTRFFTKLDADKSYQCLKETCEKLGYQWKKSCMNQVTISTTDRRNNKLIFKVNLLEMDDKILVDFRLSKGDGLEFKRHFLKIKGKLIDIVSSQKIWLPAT
# Sequence of Proto-oncogene tyrosine-protein kinase receptor Ret (Homo sapiens), P07949 [V804M] (P07949 whole entry V804M, the tested form may be a part): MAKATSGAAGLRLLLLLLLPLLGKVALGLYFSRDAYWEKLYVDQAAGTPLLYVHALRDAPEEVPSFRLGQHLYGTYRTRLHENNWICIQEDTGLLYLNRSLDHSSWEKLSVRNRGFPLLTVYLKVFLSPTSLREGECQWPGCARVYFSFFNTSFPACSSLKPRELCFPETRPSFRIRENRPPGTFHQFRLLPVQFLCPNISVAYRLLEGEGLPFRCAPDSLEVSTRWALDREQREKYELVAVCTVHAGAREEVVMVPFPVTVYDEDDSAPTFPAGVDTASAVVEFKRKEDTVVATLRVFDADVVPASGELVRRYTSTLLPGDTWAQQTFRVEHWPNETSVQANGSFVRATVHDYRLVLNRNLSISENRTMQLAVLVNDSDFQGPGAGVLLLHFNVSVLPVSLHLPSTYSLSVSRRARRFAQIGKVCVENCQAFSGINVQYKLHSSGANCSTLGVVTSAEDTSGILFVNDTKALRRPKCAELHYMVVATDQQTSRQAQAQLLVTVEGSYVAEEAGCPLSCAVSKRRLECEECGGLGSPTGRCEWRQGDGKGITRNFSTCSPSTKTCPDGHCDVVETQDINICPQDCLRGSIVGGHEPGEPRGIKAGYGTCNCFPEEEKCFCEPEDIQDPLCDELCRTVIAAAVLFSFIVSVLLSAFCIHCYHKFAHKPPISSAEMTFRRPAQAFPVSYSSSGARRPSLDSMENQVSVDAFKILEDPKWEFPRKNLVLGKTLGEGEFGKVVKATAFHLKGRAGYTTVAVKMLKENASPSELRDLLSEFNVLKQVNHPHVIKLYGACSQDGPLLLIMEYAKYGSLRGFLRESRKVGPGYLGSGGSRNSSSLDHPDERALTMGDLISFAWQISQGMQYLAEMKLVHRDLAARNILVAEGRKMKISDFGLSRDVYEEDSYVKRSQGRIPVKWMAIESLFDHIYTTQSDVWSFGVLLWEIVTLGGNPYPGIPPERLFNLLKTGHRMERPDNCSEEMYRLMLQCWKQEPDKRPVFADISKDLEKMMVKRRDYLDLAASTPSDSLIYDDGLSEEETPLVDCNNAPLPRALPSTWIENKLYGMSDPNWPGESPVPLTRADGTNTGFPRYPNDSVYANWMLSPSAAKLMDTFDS
# Sequence of Aurora kinase C (Homo sapiens) (Q9UQB9 whole entry): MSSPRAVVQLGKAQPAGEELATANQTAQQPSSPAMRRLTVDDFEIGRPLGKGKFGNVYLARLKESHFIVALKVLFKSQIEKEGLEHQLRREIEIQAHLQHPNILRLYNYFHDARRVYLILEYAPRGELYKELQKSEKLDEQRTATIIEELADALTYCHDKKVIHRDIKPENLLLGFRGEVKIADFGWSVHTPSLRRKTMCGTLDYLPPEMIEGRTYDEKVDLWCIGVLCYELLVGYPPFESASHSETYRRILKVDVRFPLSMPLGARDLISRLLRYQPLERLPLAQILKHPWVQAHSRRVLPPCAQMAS
# Sequence of Serine/threonine-protein kinase SIK1 (Homo sapiens) (P57059 whole entry, the tested form may be a part): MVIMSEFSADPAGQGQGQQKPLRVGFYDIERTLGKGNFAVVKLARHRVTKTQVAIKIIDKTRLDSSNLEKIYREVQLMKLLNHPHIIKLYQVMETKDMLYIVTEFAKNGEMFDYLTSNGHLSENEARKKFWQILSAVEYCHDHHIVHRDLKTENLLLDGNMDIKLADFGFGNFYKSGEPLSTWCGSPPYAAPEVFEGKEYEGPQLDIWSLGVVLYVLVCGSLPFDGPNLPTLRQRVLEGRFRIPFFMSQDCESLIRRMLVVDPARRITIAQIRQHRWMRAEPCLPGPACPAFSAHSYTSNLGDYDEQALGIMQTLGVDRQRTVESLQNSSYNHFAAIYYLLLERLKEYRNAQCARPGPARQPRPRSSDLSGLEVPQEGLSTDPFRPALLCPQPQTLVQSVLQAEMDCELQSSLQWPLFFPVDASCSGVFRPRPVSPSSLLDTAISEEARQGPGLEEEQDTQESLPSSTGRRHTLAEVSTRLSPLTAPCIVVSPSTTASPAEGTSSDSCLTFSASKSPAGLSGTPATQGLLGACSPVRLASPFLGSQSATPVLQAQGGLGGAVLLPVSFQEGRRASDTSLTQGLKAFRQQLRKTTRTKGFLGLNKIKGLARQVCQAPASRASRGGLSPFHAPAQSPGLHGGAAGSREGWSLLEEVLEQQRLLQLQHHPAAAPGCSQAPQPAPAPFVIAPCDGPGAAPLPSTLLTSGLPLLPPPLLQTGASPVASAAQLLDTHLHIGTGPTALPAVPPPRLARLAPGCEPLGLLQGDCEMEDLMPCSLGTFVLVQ
# Sequence of Dual specificity protein kinase TTK (Homo sapiens) (P33981 whole entry): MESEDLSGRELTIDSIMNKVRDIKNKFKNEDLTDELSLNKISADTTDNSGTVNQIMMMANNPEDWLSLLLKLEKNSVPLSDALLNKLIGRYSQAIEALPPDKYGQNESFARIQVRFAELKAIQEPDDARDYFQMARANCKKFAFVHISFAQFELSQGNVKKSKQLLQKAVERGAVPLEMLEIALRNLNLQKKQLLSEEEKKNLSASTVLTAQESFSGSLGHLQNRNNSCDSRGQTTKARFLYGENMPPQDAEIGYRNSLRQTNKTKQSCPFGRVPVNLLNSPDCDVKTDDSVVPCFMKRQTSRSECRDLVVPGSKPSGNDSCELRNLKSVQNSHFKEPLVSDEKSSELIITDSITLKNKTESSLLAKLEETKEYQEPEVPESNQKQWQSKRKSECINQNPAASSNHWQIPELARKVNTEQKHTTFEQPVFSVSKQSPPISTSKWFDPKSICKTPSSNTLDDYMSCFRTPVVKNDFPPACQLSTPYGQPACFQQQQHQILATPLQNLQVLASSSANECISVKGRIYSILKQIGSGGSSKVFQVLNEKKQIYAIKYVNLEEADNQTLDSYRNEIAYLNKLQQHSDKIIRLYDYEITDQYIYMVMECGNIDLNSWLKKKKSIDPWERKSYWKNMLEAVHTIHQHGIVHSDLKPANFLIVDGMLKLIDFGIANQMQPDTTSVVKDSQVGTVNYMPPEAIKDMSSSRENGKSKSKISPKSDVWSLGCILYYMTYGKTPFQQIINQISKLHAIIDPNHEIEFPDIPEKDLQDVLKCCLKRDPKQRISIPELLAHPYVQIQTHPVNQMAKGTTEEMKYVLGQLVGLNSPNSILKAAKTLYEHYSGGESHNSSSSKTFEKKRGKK
smiles,measurement,setting,value
Cc1ccc(NC(=O)C2(C(=O)Nc3ccc(Nc4ncc(F)c(-c5cc(F)c6nc(C)n(C(C)C)c6c5)n4)cc3)CC2)cc1,Vd,[1],6 L/kg
same,inhibition,[2],0%
same,inhibition,[3],28%
same,inhibition,[4],5%
same,inhibition,[5],27%
same,inhibition,[6],97%
same,Activity,[7],Non-Toxic
same,Cmax,[8],1000 ng/mL
same,IC50,CDK2/Cyclin A2,230 nM
same,inhibition,[9],65%
same,Activity,[10],Non-Toxic
same,inhibition,[11],9%
same,Activity,[12],Toxic
same,inhibition,[13],29%
same,inhibition,[14],37%
same,inhibition,[15],95%
same,inhibition,[16],21%
same,inhibition,[17],28%
same,inhibition,[18],17%
same,Activity,[19],Non-Toxic
same,inhibition,HeLa,Active
COc1cc2nccc(Oc3ccc(NC(=O)C4(C(=O)Nc5ccc(F)cc5)CC4)cc3)c2cc1OC [CABOZANTINIB],inhibition,[20],Active
same,inhibition,SiHa,Active
